Here are results for 24 compounds from ChEMBL document CHEMBL3997796 (J Med Chem, 2017).

Activity calls are given as the source filed them. No cut-off for these calls is given here. Where only a bound is given, the exact number is not on record here.

The target in experiment [1] is T1, Autotaxin (Homo sapiens, UniProt Q13822). Briefly: Inhibition of recombinant human C-terminal FLAg-tagged ATX lysophospholipase D activity expressed in baculovirus infected sf9 cells using FRET based FS-3 substrate measured every 2 mins for 1 hr by fluorescence assay.
Experiment [2] addresses T1, Autotaxin. Briefly: Inhibition of recombinant human C-terminal FLAg-tagged ATX nucleotide pyrophosphate phosphatase activity expressed in baculovirus infected sf9 cells using pNP-TMP as substrate measured every 2 mins for 1 hr by fluorescence assay.
The target of experiment [3] is T2, Glycerophosphocholine cholinephosphodiesterase ENPP6 (Homo sapiens) (UniProt Q6UWR7).
T2 sequence (whole entry): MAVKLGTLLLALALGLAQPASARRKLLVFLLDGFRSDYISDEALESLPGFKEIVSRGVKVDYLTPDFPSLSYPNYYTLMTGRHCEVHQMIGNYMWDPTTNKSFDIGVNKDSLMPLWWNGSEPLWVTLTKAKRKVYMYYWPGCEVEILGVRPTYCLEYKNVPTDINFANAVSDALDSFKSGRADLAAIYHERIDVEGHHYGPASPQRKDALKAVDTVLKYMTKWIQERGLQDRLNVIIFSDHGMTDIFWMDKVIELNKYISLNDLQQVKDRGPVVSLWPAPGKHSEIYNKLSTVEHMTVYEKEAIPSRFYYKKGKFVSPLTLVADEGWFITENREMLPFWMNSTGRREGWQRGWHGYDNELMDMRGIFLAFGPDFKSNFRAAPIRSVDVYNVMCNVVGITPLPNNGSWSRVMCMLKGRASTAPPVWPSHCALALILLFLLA
Briefly: Inhibition of ENPP6 (unknown origin) using pNPPC as substrate measured every 2 mins for 1 hr by […]. The method, boiled down: (§1)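 10 nM ENPP6 or ENPP7, 10 μM pNPPC, compound 0–10 μM, triplicate; ENPP6 buffer 100 mM Tris, 500 mM NaCl, 0.05% Triton pH 9.0; ENPP7 buffer 50 mM Tris, 150 mM NaCl, 10 mM taurocholate pH 8.5; 405 nm absorbance every 2 min for 1 h.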

The target in experiment [4] is T3, Ectonucleotide pyrophosphatase/phosphodiesterase family member 7 (Homo sapiens) (UniProt Q6UWV6).
T3 sequence (whole entry): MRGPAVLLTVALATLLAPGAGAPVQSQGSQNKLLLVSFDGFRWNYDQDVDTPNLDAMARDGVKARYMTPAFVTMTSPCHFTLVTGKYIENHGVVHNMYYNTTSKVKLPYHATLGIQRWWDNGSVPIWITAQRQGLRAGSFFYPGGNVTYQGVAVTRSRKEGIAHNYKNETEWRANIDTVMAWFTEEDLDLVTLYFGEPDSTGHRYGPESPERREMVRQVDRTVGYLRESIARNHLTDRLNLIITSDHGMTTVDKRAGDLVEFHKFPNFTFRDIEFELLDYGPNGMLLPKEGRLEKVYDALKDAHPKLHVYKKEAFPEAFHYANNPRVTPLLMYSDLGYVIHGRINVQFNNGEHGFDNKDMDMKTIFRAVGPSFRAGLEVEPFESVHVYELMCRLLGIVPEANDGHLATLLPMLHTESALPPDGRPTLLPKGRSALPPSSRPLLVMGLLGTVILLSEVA
Briefly: Inhibition of ENPP7 (unknown origin) using pNPPC as substrate measured every 2 mins for 1 hr by […]. In a few lines: as §1

The target of experiment [5] is Lysophosphatidic acid receptor 1 (Homo sapiens, UniProt Q92633). Briefly: Antagonist activity at LPA1 receptor (unknown origin) expressed in rat RH7777 cells assessed as inhibition of LPA-induced intracellular calcium level measured every 3.42 secs for 70 secs by Fura-2-AM dye based fluorescence assay. Type of experiment: functional, cell-based. (A change in cytosolic calcium serves as a functional read-out for many receptors and channels.)

In experiment [6] the target is T4, Lysophosphatidic acid receptor 3 (Homo sapiens) (UniProt Q9UBY5).
T4 sequence (whole entry): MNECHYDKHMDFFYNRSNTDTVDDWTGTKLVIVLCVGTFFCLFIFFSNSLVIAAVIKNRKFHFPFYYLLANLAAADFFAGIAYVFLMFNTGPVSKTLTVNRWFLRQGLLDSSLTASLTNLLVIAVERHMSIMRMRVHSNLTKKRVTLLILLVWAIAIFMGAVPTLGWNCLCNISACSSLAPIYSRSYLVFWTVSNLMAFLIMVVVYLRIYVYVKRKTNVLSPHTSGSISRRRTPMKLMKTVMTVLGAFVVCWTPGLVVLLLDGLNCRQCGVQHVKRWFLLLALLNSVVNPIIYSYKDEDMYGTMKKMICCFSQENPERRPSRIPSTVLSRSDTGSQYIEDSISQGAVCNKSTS
Briefly: Antagonist activity at LPA3 receptor (unknown origin) expressed in rat RH7777 cells assessed as inhibition of LPA-induced intracellular calcium level up to 100 uM measured every 3.42 secs for 70 secs by Fura-2-AM dye based fluorescence assay. In kind it is functional, cell-based.

Experiment [7] has as its target Lysophosphatidic acid receptor 2 (Homo sapiens) (UniProt Q9HBW0). Briefly: Antagonist activity at LPA2 receptor (unknown origin) expressed in MEF cells assessed as inhibition of LPA-induced intracellular calcium level up to 100 uM measured every 3.42 secs for 70 secs by Fura-2-AM dye based fluorescence assay. Type of experiment: functional, cell-based.
In experiment [8] the target is Lysophosphatidic acid receptor 4 (Homo sapiens) (UniProt Q99677). Put plainly: Antagonist activity at LPA4 receptor (unknown origin) expressed in CHO cells assessed as inhibition of LPA-induced intracellular calcium level up to 100 uM measured every 3.42 secs for 70 secs by Fura-2-AM dye based fluorescence assay. In kind it is functional, cell-based.
In experiment [9] the target is Lysophosphatidic acid receptor 5 (Homo sapiens) (UniProt Q9H1C0). Briefly: Antagonist activity at FLAG-tagged LPA5 receptor (unknown origin) expressed in rat B103 cells assessed as inhibition of LPA-induced intracellular calcium level up to 100 uM measured every 3.42 secs for 70 secs by Fura-2-AM dye based fluorescence assay. In kind it is functional, cell-based.
Lysophosphatidic acid receptor 5 (Homo sapiens), sequence (Q9H1C0 whole entry): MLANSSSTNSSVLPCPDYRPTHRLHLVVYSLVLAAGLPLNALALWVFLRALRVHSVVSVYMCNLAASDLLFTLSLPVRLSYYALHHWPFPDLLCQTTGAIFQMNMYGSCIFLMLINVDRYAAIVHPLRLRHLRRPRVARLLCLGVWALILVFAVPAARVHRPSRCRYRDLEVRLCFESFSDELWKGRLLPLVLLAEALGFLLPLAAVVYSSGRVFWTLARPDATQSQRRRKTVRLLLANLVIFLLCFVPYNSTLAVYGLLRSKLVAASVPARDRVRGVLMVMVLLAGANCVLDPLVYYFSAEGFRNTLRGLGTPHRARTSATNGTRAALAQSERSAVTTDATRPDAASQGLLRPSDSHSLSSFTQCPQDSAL

Lysophosphatidic acid receptor 2 (Homo sapiens), sequence (Q9HBW0 whole entry): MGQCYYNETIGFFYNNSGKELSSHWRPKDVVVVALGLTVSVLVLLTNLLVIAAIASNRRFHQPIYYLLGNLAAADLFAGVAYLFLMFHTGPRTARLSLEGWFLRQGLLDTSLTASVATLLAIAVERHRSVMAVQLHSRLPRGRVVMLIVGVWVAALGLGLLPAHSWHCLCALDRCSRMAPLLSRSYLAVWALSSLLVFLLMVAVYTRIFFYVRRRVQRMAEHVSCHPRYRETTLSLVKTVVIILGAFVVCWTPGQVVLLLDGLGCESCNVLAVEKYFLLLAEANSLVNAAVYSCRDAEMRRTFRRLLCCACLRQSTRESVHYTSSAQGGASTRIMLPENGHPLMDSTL
Lysophosphatidic acid receptor 4 (Homo sapiens), sequence (Q99677 whole entry): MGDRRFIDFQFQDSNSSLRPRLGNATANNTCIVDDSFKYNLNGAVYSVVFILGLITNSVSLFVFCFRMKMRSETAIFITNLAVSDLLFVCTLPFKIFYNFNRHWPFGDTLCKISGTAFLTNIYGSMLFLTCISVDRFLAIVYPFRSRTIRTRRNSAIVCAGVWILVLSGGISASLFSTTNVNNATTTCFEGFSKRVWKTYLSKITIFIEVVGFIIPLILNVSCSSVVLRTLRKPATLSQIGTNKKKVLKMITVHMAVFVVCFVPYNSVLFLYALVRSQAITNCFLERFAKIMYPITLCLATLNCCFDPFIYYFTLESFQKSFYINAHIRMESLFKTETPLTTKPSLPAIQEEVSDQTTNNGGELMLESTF
Lysophosphatidic acid receptor 1, sequence (Q92633 whole entry): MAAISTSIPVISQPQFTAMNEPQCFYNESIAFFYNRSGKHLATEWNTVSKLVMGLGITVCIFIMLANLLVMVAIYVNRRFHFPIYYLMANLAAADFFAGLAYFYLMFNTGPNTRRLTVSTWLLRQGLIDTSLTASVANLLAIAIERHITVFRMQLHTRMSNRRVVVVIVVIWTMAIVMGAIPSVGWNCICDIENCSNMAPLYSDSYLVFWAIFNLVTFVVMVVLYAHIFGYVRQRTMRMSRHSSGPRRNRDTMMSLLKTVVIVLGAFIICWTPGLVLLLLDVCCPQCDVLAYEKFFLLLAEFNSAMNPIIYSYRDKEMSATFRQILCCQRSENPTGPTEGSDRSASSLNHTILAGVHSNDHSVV

For orientation: IC50 means the concentration at which inhibition is half-maximal. As for `O=S(=O)(c1cc(N(S(=O)(=O)c2cccc(F)c2)S(=O)(=O)c2cccc(F)c2)c(Cl)cc1Cl)N1CCOCC1`, the IC50 at Autotaxin [1] is above 1000 nM. Moreover, the inhibition entry (on Autotaxin [2]; in experiment [3]; in experiment [4]) was “inactive” throughout.

For the compound `CN1CCN(S(=O)(=O)c2cc(C(=S)Nc3cc(Cl)c(F)c(Cl)c3)c(Cl)cc2Cl)CC1`, the inhibition result (at Autotaxin [2]; in [3]; in experiment [4]) was “inactive” each time.

Turning to `COC(=O)c1c(F)cc(NC(=O)c2cc(S(=O)(=O)N3CCOCC3)c(Cl)cc2Cl)cc1F`, the inhibition entry (on Autotaxin [2]; in experiment [3]; in [4]) was “inactive” in each case.

`O=S(=O)(c1cc(-c2nc3cccc(F)c3o2)c(Cl)cc1Cl)N1CCOCC1`: the IC50 on Autotaxin [1] was above 1000 nM. In addition, the inhibition entry (at Autotaxin [2]; in experiment [3]; in experiment [4]) was “inactive” each time.

Consider `O=S(=O)(Nc1cc(S(=O)(=O)N2CCOCC2)c(Cl)cc1Cl)c1cccc(F)c1`, for which the IC50 at Autotaxin [1] was above 1000 nM. The inhibition result (on Autotaxin [2]; in experiment [3]; in [4]) was “inactive” in each case.

`O=S(=O)(c1cc(CNc2cc(F)c(F)c(F)c2)c(Cl)cc1Cl)N1CCOCC1`: the inhibition entry (at Autotaxin [2]; in experiment [3]; in experiment [4]) was “inactive” each time.

For `CN1CCN(S(=O)(=O)c2cc(C(=O)Nc3cc(Cl)c(F)c(Cl)c3)c(Cl)cc2Cl)CC1`, the inhibition result (on Autotaxin [2]; in [3]; in experiment [4]) was “inactive” each time.

Turning to `N#Cc1c(F)cc(NC(=O)c2cc(S(=O)(=O)N3CCOCC3)c(Cl)cc2Cl)cc1F`, the inhibition entry (at Autotaxin [2]; in experiment [3]; in [4]) was “inactive” each time.

In the case of `O=C(Nc1cc(F)c(F)c(F)c1)c1cc(NN2CCOCC2)c(Cl)cc1Cl`, on Autotaxin [1], the IC50 is above 1000 nM. The inhibition result (on Autotaxin [2]; in experiment [3]; in experiment [4]) was “inactive” each time.

Regarding `O=C(Nc1cc(F)c(F)c(F)c1Br)c1cc(S(=O)(=O)N2CCOCC2)c(Cl)cc1Cl`, the IC50 on Autotaxin [1] is 18 nM; in experiment [5], “Not Active”. Also, the inhibition entry (at Autotaxin [2]; in experiment [6]; in [7]; in [8]; in experiment [9]; in experiment [3]) was “inactive” throughout. In addition, the inhibition entry in experiment [4] was “inactive”.

Turning to `CN(C(=O)c1cc(S(=O)(=O)N2CCOCC2)c(Cl)cc1Cl)c1cccc(F)c1`, on Autotaxin [1], the half-inhibitory concentration (IC50) was above 1000 nM. Also, the inhibition result (at Autotaxin [2]; in [3]; in [4]) was “inactive” throughout.

As to `O=S(=O)(c1cc(CNc2ccc(F)c(F)c2)c(Cl)cc1Cl)N1CCOCC1`, at Autotaxin [1], the concentration for half-maximal inhibition (IC50) was above 1000 nM. Besides, the inhibition entry (at Autotaxin [2]; in experiment [3]; in experiment [4]) was “inactive” throughout.

`O=S(=O)(c1cc(C(=S)Nc2ccc(F)c(F)c2)c(Cl)cc1Cl)N1CCOCC1`: the 50% inhibitory concentration (IC50) on Autotaxin [1] is 70 nM. The inhibition result (on Autotaxin [2]; in experiment [3]; in experiment [4]) was “inactive” in each case.

Take `O=C(Nc1c(F)c(F)c(F)c(F)c1F)c1cc(S(=O)(=O)N2CCOCC2)c(Cl)cc1Cl`: the inhibition entry (on Autotaxin [2]; in [3]; in experiment [4]) was “inactive” in each case.

`O=S(=O)(Nc1cc(F)c(F)c(F)c1)c1cc(S(=O)(=O)N2CCOCC2)c(Cl)cc1Cl`: on Autotaxin [1], the half-maximal inhibitory concentration (IC50) was above 1000 nM. The inhibition entry (at Autotaxin [2]; in [3]; in experiment [4]) was “inactive” in each case.

For `O=S(=O)(c1cc(C(=S)Nc2cccc(F)c2)c(Cl)cc1Cl)N1CCOCC1`, the inhibition result (at Autotaxin [2]; in experiment [3]; in [4]) was “inactive” each time.

`COc1cc(NC(=O)c2cc(S(=O)(=O)N3CCOCC3)c(Cl)cc2Cl)cc(OC)c1OC`: the 50% inhibitory concentration (IC50) at Autotaxin [1] was above 1000 nM. Also, the inhibition entry (on Autotaxin [2]; in [3]; in experiment [4]) was “inactive” throughout.

Turning to `O=S(=O)(Nc1cccc(F)c1)c1cc(S(=O)(=O)N2CCOCC2)c(Cl)cc1Cl`, the IC50 at Autotaxin [1] is above 1000 nM. The inhibition entry (at Autotaxin [2]; in experiment [3]; in [4]) was “inactive” in each case.

Turning to `O=C(Nc1cc(Cl)c(Cl)c(Cl)c1)c1cc(S(=O)(=O)N2CCOCC2)c(Cl)cc1Cl`, the 50% inhibitory concentration (IC50) on Autotaxin [1] was above 1000 nM. Also, the inhibition result (at Autotaxin [2]; in experiment [3]; in experiment [4]) was “inactive” in each case.

In the case of `O=S(=O)(c1cc(-c2nc3cc(F)c(F)cc3[nH]2)c(Cl)cc1Cl)N1CCOCC1`, the IC50 on Autotaxin [1] is above 1000 nM. The inhibition entry (on Autotaxin [2]; in experiment [3]; in [4]) was “inactive” throughout.

`CS(=O)(=O)N(C(=O)c1cc(NN2CCOCC2)c(Cl)cc1Cl)c1cc(F)c(F)c(F)c1`: the IC50 at Autotaxin [1] was above 1000 nM. Further, the inhibition result (at Autotaxin [2]; in [3]; in [4]) was “inactive” each time.

For the compound `CN1CCN(S(=O)(=O)c2cc(C(=O)Nc3cc(F)c(F)c(F)c3)c(Cl)cc2Cl)CC1`, the inhibition result (on Autotaxin [2]; in experiment [3]; in experiment [4]) was “inactive” in each case.

With `COc1cc(Cl)c(C(=O)Nc2cc(F)c(C(=O)O)c(F)c2)cc1S(=O)(=O)N1CCOCC1`, the IC50 on Autotaxin [1] is above 1000 nM. In addition, the inhibition result (on Autotaxin [2]; in experiment [3]; in [4]) was “inactive” throughout.

Consider `O=S(=O)(c1cc(C(=S)Nc2cc(Cl)c(F)c(Cl)c2)c(Cl)cc1Cl)N1CCOCC1`, for which the IC50 on Autotaxin [1] amounted to 98 nM. Moreover, the inhibition result (on Autotaxin [2]; in experiment [3]; in [4]) was “inactive” in each case.
